Bioassay records: PubChem BioAssay, several laboratories
Only some compounds are listed: those with a hit (about 12% of all), similar ones and a draw of the others.
L major viab = reduces viability of Leishmania major promastigotes | resazurin fluorescence viability | 200,000 compounds, 9% hits | inhibition, % at 10 µM | AID 1063; in the data active = inhibition above about 50%;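 also: promastigotes grown with compound for 44 hours at 28 °C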
bCat nuc transl = modulators of beta-catenin nuclear translocation | HeLa beta-catenin nuclear translocation, immunofluorescence imaging | nuclear translocation activity, % at 5 µM | 190,000 compounds, 0.3% hits | AID 1665;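 active = nuclear translocation activity above 50% at 5 µM, with a well cell count of 50 or more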;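 also: per-cell ratio of nuclear to cytoplasmic median beta-catenin stain intensity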
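test system = HeLa cells, endogenous beta-catenin | dosing = single 5 µM dose plus 0.02–20 µM confirmation series | times = compound treatment 24 h, 37°C, 5% CO2 | technique = beta-catenin immunofluorescence imaging with DAPI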
CHOP inhibitor = CHOP inhibition in unfolded protein response | CHO-K1 CHOP-promoter luciferase, tunicamycin-induced, 15-18 h | AID 2732 | inhibition, % at 10 µM | 220,000 compounds, 3.8% hits;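 active = compounds that reduced the stress-induced luciferase reporter signal by more than about 70% of percent inhibition, limit read from the data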
Autophagy HCS = alters autophagy in cells | MEF GFP-LC3 puncta imaging; test concentration mostly 10 µM | calls only at 10 µM (by protocol) | 190,000 compounds, 0.98% hits | AID 463193;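 active = percentage of spot-positive cells more than 3 SD above its plate mean, without a fluorescence outlier flag or 80% toxicity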
MT stabilize HCS = microtubule stabilizers in HeLa cells. HeLa tubulin immunostaining HCS, 24 h; share of cells brighter than vehicle mean+2SD. % tubulin-high responders, % at 10 µM. 200,000 compounds, 0.83% hits. AID 2205;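 active = plate Z-score above 3 for both tubulin-high and condensed-nucleus cell shares, with cell loss under 80%, at 10 µM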;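 also: anti alpha tubulin signal scored within the nucleus-defined area of each cell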
Dynein transport = blocks dynein driven cargo transport along microtubules | 220,000 compounds, 0.47% hits | z-score, hits read low | 3617.4 mouse cells, GR-EGFP nuclear translocation imaging; test concentration mostly 20 µM; stimulated with dexamethasone, 1 µM; active compounds read low;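 active = plate z-score of nuclear minus cytoplasmic receptor signal below a set negative limit, without overly bright fluorescence or cell loss, cut at about -3.5 in these data, passing the limit was not always enough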;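 also: z-score of nuclear minus cytoplasmic ring GR-EGFP intensity difference per well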
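Buffer or medium: tet-free, stripped-serum medium; reagent: dexamethasone at 1.0 µM final, 30 min; incubation: 48 h induction, 1 h compound, 30 min dex at 37 °C; measured by: formaldehyde fixation, Hoechst nuclear stain, 10x automated fluorescence imaging; read-out: nuclear-to-cytoplasmic GR-EGFP distribution per well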
Of the large screens only hits and unclear results are named; the others gave an inactive call.

c1ccc2cc(CSCc3nc4ccccc4[nH]3)ccc2c1	none
N=C1C(c2nc3ccccc3s2)=C(O)CN1Cc1ccco1	Autophagy HCS active
CC(=O)N/C(=C/c1ccc2c(c1)OCO2)C(=O)NCCO	none
CCc1nc(SCC(=O)c2cccc([N+](=O)[O-])c2)n[nH]1	L major viab 61.4 (no result: bCat nuc transl)
Cc1ccc(C(=O)CC2(O)C(=O)N(C)c3ccccc32)o1 (centres undefined)	Autophagy HCS active (no result: bCat nuc transl)
Cc1cc(C)cc(NC(=O)C2CCCN(c3nc(C)cc(C)n3)C2)c1 (centres undefined)	CHOP inhibitor 70
CCn1cc(CNCc2ccc(OCC(O)CN(C)Cc3ccccc3)cc2)cn1 (centres undefined)	L major viab 88
Cc1ccc(NC(=O)C(C)NC(=O)OCc2ccccc2)cc1C (centres undefined)	none (no result: L major viab, Autophagy HCS, MT stabilize HCS)
Cc1ccccc1NC(=O)CSc1ccncc1	none (no result: L major viab, Autophagy HCS, MT stabilize HCS)
CN1C(=O)/C(=C/c2cn(CC(=O)N3CCCCC3)c3ccccc23)c2ccccc21	L major viab 86
CCn1c(C)nc2cc(C(=O)NNC(=S)NC(=O)c3ccccc3)ccc21	none
COC1(c2ccccc2)NC(=S)NN=C1c1ccccc1 (centres undefined)	none
COc1ccc(C)cc1N(C(=O)c1ccccc1F)c1nc2ccccc2s1	none
NC(=O)C1CCN(CCC(=O)Nc2ccc(Br)cc2)CC1	none
Cc1ccc(-c2nnn(CC(=O)N(CC3CCCO3)C(C(=O)NC3CCCC3)c3ccc(F)cc3)n2)o1 (centres undefined)	CHOP inhibitor 80.2
CC(Oc1ccc(Cl)cc1Cl)C(=O)NCCN1CCOCC1 (centres undefined)	L major viab 79
O=C1CN(C(=O)c2ccc(Br)o2)C(c2ccccc2)c2cc(Br)ccc2N1 (centres undefined)	L major viab 69 (no result: bCat nuc transl)
Cc1cc(=O)n2nc(-c3ccccc3)sc2n1	none
CCc1ccc2[nH]c(=O)c(CN(CCCN3CCOCC3)C(=O)Nc3ccc(F)cc3)cc2c1	CHOP inhibitor 71
Cc1nc2c(-c3ccccc3)c(C)nn2c(C)c1CCC(=O)NCc1ccco1	none
O=C1CC(NCc2ccc3c(c2)OCO3)C(=O)N1Cc1ccc2c(c1)OCO2 (centres undefined)	none
CCCSc1nc2c(=O)[nH][nH]c(=O)c2n1Cc1ccccc1	none
C=C(C)COc1ccc(-c2nc(N)ncc2Oc2ccc(OC)cc2)c(O)c1	none
CCC(C)Sc1nc2c(cnn2-c2ccccc2)c(=O)[nH]1 (centres undefined)	CHOP inhibitor 77.7
Cc1ccc(NNC(=O)c2ccno2)c(C)c1	none (no result: L major viab, Autophagy HCS, MT stabilize HCS)
Cc1ccc(C2NC(=O)c3ccccc3N2)s1 (centres undefined)	bCat nuc transl 94.2, MT stabilize HCS 43.1 (no result: CHOP inhibitor)
CCCCc1c(C)c2cc(C)ccc2[nH]c1=O	CHOP inhibitor 78.9 (no result: bCat nuc transl)
Cc1cccc(C2CC(c3ccc(F)cc3)Nc3nc(N)nn32)c1 (centres undefined)	L major viab 93.2
Cc1cc(OC(=O)N2CCCCC2)cc(C)c1Cl	CHOP inhibitor 76
